Experimental data published in ChEMBL document CHEMBL1255443, “CEM-101 activity against Gram-positive organisms” (Antimicrob Agents Chemother, 2010).
Values after ≈ are worked out from the molar mass of the structure shown. Active and inactive are the calls of the source.

What was measured:
Staphylococcus aureus [1] = test: Antimicrobial activity against Staphylococcus aureus ATCC 29213 after passaging with CEM-101 by broth microdilution method; assay type: functional
In short: (§1)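 Multistep resistance selection by CLSI reference broth microdilution. The full content of the last well showing growth was resuspended in broth to a 0.5 McFarland standard, and 5 × 10^5 CFU/ml was used for the next MIC panel, repeated over 7 passage days. Reversion was checked by three consecutive drug-free agar passages, followed by a final broth microdilution MIC. A ≥8-fold MIC change from initial counted as significant resistance.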

Staphylococcus aureus [2] = test: Antimicrobial activity against Staphylococcus aureus NRS384 after passaging with CEM-101 by broth microdilution method; assay type: functional; in short: as §1
Staphylococcus aureus [3] = test: Antimicrobial activity against Staphylococcus aureus 004-573D after passaging with CEM-101 by broth microdilution method; assay type: functional; in short: as §1
Staphylococcus aureus [4] = test: Antimicrobial activity against Staphylococcus aureus 117-472D after passaging with CEM-101 by broth microdilution method; assay type: functional; in short: as §1
Staphylococcus aureus [5] = test: Antimicrobial activity against Staphylococcus aureus 024-11490A after passaging with CEM-101 by broth microdilution method; assay type: functional; in short: as §1
Staphylococcus aureus [6] = test: Antimicrobial activity against Staphylococcus aureus 117-453D after passaging with CEM-101 by broth microdilution method; assay type: functional; in short: as §1
[7] = system: Staphylococcus haemolyticus; test: Antimicrobial activity against Staphylococcus haemolyticus 064-4090A after passaging with CEM-101 by broth microdilution method; assay type: functional; in short: as §1
Enterococcus faecalis [8] = test: Antimicrobial activity against Enterococcus faecalis ATCC 29212 after passaging with CEM-101 by broth microdilution method; assay type: functional; in short: as §1
Enterococcus faecalis [9] = test: Antimicrobial activity against Enterococcus faecalis 061-6556A after passaging with CEM-101 by broth microdilution method; assay type: functional; in short: as §1
Enterococcus faecalis [10] = test: Antimicrobial activity against Enterococcus faecalis 067-6633A after passaging with CEM-101 by broth microdilution method; assay type: functional; in short: as §1
Enterococcus faecium [11] = test: Antimicrobial activity against Enterococcus faecium 067- after passaging with CEM-101 by broth microdilution method; assay type: functional; in short: as §1
Enterococcus faecium [12] = test: Antimicrobial activity against Enterococcus faecium 086-15387A after passaging with CEM-101 by broth microdilution method; assay type: functional; in short: as §1
Streptococcus pneumoniae [13] = test: Antimicrobial activity against Streptococcus pneumoniae ATCC 49619 after passaging with CEM-101 by broth microdilution method; assay type: functional; in short: as §1
Streptococcus pneumoniae [14] = test: Antimicrobial activity against Streptococcus pneumoniae 063-1085A after passaging with CEM-101 by broth microdilution method; assay type: functional; in short: as §1
Streptococcus pneumoniae [15] = test: Antimicrobial activity against Streptococcus pneumoniae 075-241B after passaging with CEM-101 by broth microdilution method; assay type: functional; in short: as §1
Streptococcus pneumoniae [16] = test: Antimicrobial activity against Streptococcus pneumoniae 127-2273B after passaging with CEM-101 by broth microdilution method; assay type: functional; in short: as §1
Streptococcus pyogenes [17] = test: Antimicrobial activity against Streptococcus pyogenes 117-1612A after passaging with CEM-101 by broth microdilution method; assay type: functional; in short: as §1
Streptococcus pyogenes [18] = test: Antimicrobial activity against Streptococcus pyogenes 088-11708A after passaging with CEM-101 by broth microdilution method; assay type: functional; in short: as §1
Streptococcus mitis [19] = test: Antimicrobial activity against Streptococcus mitis 051-4933A after passaging with CEM-101 by broth microdilution method; assay type: functional; in short: as §1
Streptococcus mitis [20] = test: Antimicrobial activity against Streptococcus mitis 112-1885A after passaging with CEM-101 by broth microdilution method; assay type: functional; in short: as §1
Haemophilus influenzae = test: Antimicrobial activity against Haemophilus influenzae ATCC 49247 after passaging with CEM-101 by broth microdilution method; assay type: functional; in short: as §1
Moraxella catarrhalis = test: Antimicrobial activity against Moraxella catarrhalis 117-10142A after passaging with CEM-101 by broth microdilution method; assay type: functional; in short: as §1
Staphylococcus aureus [21] = test: Antibacterial activity against Staphylococcus aureus ATCC 29213 assessed as log cell killing at 8 times MIC in 24 hrs by time kill study; assay type: functional
In short: (§2)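 Time-kill assay following earlier published methods. Each agent tested at 2×, 4× and 8× its MIC for the strain. Viable colony counts taken at 0, 2, 4, 8 and 24 h. Bactericidal activity defined as a ≥3 log10 CFU/ml drop from the starting inoculum within 24 h.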

[22] = system: Staphylococcus epidermidis; test: Antibacterial activity against Staphylococcus epidermidis assessed as log cell killing at 8 times MIC in 24 hrs by time kill study; assay type: functional; in short: as §2
Streptococcus pneumoniae [23] = test: Antibacterial activity against Streptococcus pneumoniae ATCC 49619 assessed as log cell killing at 8 times MIC in 24 hrs by time kill study; assay type: functional; in short: as §2
Streptococcus pyogenes [24] = test: Antibacterial activity against Streptococcus pyogenes assessed as log cell killing at 8 times MIC in 24 hrs by time kill study; assay type: functional; in short: as §2
Staphylococcus aureus [25] = test: Antibacterial activity against Staphylococcus aureus ATCC 29213 assessed as bactericidal at 2 times MIC in 24 hrs by time kill study; assay type: functional, organism-based; in short: as §2
Staphylococcus aureus [26] = test: Antibacterial activity against Staphylococcus aureus ATCC 29213 assessed as bactericidal at 4 times MIC in 24 hrs by time kill study; assay type: functional, organism-based; in short: as §2
Staphylococcus aureus [27] = test: Antibacterial activity against Staphylococcus aureus ATCC 29213 assessed as bactericidal at 8 times MIC in 24 hrs by time kill study; assay type: functional, organism-based; in short: as §2
Enterococcus faecalis [28] = test: Antibacterial activity against Enterococcus faecalis ATCC 29212 assessed as bacteriostatic by time kill study; assay type: functional, organism-based; in short: as §2
Streptococcus pneumoniae [29] = test: Antibacterial activity against Streptococcus pneumoniae 241B assessed as bacteriostatic by time kill study; assay type: functional, organism-based; in short: as §2
Streptococcus pyogenes [30] = test: Antibacterial activity against Streptococcus pyogenes 088-11708A assessed as bactericidal at 2 times MIC in 24 hrs by time kill study; assay type: functional, organism-based; in short: as §2
Streptococcus pyogenes [31] = test: Antibacterial activity against Streptococcus pyogenes 088-11708A assessed as bactericidal at 4 times MIC in 24 hrs by time kill study; assay type: functional, organism-based; in short: as §2
Streptococcus pyogenes [32] = test: Antibacterial activity against Streptococcus pyogenes 088-11708A assessed as bactericidal at 8 times MIC in 24 hrs by time kill study; assay type: functional, organism-based; in short: as §2
[33] = system: Staphylococcus epidermidis; test: Antimicrobial activity against Staphylococcus epidermidis 095-2777A by broth microdilution method
[34] = system: Staphylococcus epidermidis; test: Antibacterial activity against Staphylococcus epidermidis 2777A assessed as bactericidal at 2 times MIC in 24 hrs by time kill study
[35] = system: Staphylococcus epidermidis; test: Antibacterial activity against Staphylococcus epidermidis 2777A assessed as bactericidal at 4 times MIC in 24 hrs by time kill study
[36] = system: Staphylococcus epidermidis; test: Antibacterial activity against Staphylococcus epidermidis 2777A assessed as bactericidal at 8 times MIC in 24 hrs by time kill study
Streptococcus mitis [37] = test: Antibacterial activity against Streptococcus mitis 112-1885A assessed as bactericidal at 2 times MIC in 24 hrs by time kill study; assay type: functional, organism-based; in short: as §2
Streptococcus mitis [38] = test: Antibacterial activity against Streptococcus mitis 112-1885A assessed as bactericidal at 4 times MIC in 24 hrs by time kill study; assay type: functional, organism-based; in short: as §2
Streptococcus mitis [39] = test: Antibacterial activity against Streptococcus mitis 112-1885A assessed as bactericidal at 8 times MIC in 24 hrs by time kill study; assay type: functional, organism-based; in short: as §2
[40] = system: Staphylococcus epidermidis; test: Antibacterial activity against Staphylococcus epidermidis 2777A assessed as bacteriostatic by time kill study
Streptococcus pneumoniae [41] = test: Antibacterial activity against Streptococcus pneumoniae ATCC 49619 assessed as bactericidal at 8 times MIC in 24 hrs by time kill study; assay type: functional, organism-based; in short: as §2
Streptococcus pneumoniae [42] = test: Antibacterial activity against Streptococcus pneumoniae ATCC 49619 assessed as bactericidal at 2 times MIC in 24 hrs by time kill study; assay type: functional, organism-based; in short: as §2
Streptococcus pneumoniae [43] = test: Antibacterial activity against Streptococcus pneumoniae ATCC 49619 assessed as bactericidal at 4 times MIC in 24 hrs by time kill study; assay type: functional, organism-based; in short: as §2
Streptococcus pyogenes [44] = test: Antibacterial activity against Streptococcus pyogenes 117-1612A assessed as bactericidal at 8 times MIC in 24 hrs by time kill study; assay type: functional, organism-based; in short: as §2

## CC[C@H]1OC(=O)[C@@](C)(F)C(=O)[C@H](C)[C@@H](O[C@@H]2O[C@H](C)C[C@H](N(C)C)[C@H]2O)[C@](C)(OC)C[C@@H](C)C(=O)[C@H](C)[C@H]2N(CCCCn3cc(-c4cccc(N)c4)nn3)C(=O)O[C@]12C [SOLITHROMYCIN]
Staphylococcus aureus [1]
  MIC: 0.06 µg/mL (≈ 0.071 µM)
Staphylococcus aureus [2]
  MIC: 0.12 µg/mL (≈ 0.142 µM)
Staphylococcus aureus [3]
  MIC: 0.12 µg/mL (≈ 0.142 µM)
Staphylococcus aureus [4]
  MIC: 0.12 µg/mL (≈ 0.142 µM)
Staphylococcus aureus [5]
  MIC: 0.12 µg/mL (≈ 0.142 µM)
Staphylococcus aureus [6]
  MIC: 0.12 µg/mL (≈ 0.142 µM)
[7]
  MIC: 0.12 µg/mL (≈ 0.142 µM)
Enterococcus faecalis [8]
  MIC: 0.03 µg/mL (≈ 0.0355 µM)
Enterococcus faecalis [9]
  MIC: 0.06 µg/mL (≈ 0.071 µM)
Enterococcus faecalis [10]
  MIC: 2 µg/mL (≈ 2.37 µM)
Enterococcus faecium [11]
  MIC: 0.06 µg/mL (≈ 0.071 µM)
Enterococcus faecium [12]
  MIC: 1 µg/mL (≈ 1.18 µM)
Streptococcus pneumoniae [13]
  MIC: 8 ng/mL (≈ 0.00947 µM)
Streptococcus pneumoniae [14]
  MIC: 0.015 µg/mL (≈ 0.0178 µM)
Streptococcus pneumoniae [15]
  MIC: 0.015 µg/mL (≈ 0.0178 µM)
Streptococcus pneumoniae [16]
  MIC: 0.06 µg/mL (≈ 0.071 µM)
Streptococcus pyogenes [17]
  MIC: 0.015 µg/mL (≈ 0.0178 µM)
Streptococcus pyogenes [18]
  MIC: 0.06 µg/mL (≈ 0.071 µM)
Streptococcus mitis [19]
  MIC: 0.12 µg/mL (≈ 0.142 µM)
Streptococcus mitis [20]
  MIC: ≤ 8 ng/mL
Haemophilus influenzae
  MIC: 2 µg/mL (≈ 2.37 µM)
Moraxella catarrhalis
  MIC: 0.12 µg/mL (≈ 0.142 µM)
Staphylococcus aureus [21]
  Activity: >=3 log10CFU/ml
[22]
  Activity: >=3 log10CFU/ml
Streptococcus pneumoniae [23]
  Activity: >=3 log10CFU/ml
Streptococcus pyogenes [24]
  Activity: >=3 log10CFU/ml
Staphylococcus aureus [25]
  Activity: Active
Staphylococcus aureus [26]
  Activity: Active
Staphylococcus aureus [27]
  Activity: Active
Enterococcus faecalis [28]
  Activity: Active
Streptococcus pneumoniae [29]
  Activity: Active
Streptococcus pyogenes [30]
  Activity: Active
Streptococcus pyogenes [31]
  Activity: Active
Streptococcus pyogenes [32]
  Activity: Active
[33]
  MIC: 0.12 µg/mL (≈ 0.142 µM)
[34]
  Activity: Active
[35]
  Activity: Active
[36]
  Activity: Active

## CC[C@H]1OC(=O)[C@H](C)C(=O)[C@H](C)[C@@H](O[C@@H]2O[C@H](C)C[C@H](N(C)C)[C@H]2O)[C@](C)(OC)C[C@@H](C)C(=O)[C@H](C)[C@H]2N(CCCCn3cnc(-c4cccnc4)c3)C(=O)O[C@]12C
Staphylococcus aureus [27]
  Activity: Active
Streptococcus mitis [37]
  Activity: Active
Streptococcus mitis [38]
  Activity: Active
Streptococcus mitis [39]
  Activity: Active
[40]
  Activity: Active

## CC[C@H]1OC(=O)[C@H](C)[C@@H](O[C@H]2C[C@@](C)(OC)[C@@H](O)[C@H](C)O2)[C@H](C)[C@@H](O[C@@H]2O[C@H](C)C[C@H](N(C)C)[C@H]2O)[C@](C)(O)C[C@@H](C)C(=O)[C@H](C)[C@@H](O)[C@]1(C)O
Staphylococcus aureus [27]
  Activity: Active
Streptococcus pneumoniae [41]
  Activity: Active
Streptococcus pneumoniae [42]
  Activity: Active
Streptococcus pneumoniae [43]
  Activity: Active
Streptococcus pyogenes [44]
  Activity: Active

## CC[C@H]1OC(=O)[C@H](C)[C@@H](O[C@H]2C[C@@](C)(OC)[C@@H](O)[C@H](C)O2)[C@H](C)[C@@H](O[C@@H]2O[C@H](C)C[C@H](N(C)C)[C@H]2O)[C@](C)(OC)C[C@@H](C)C(=O)[C@H](C)[C@@H](O)[C@]1(C)O [CLARITHROMYCIN]
Staphylococcus aureus [27]
  Activity: Active
